In publication PMC10966424 (Experimental and Therapeutic Medicine, 2024):

Key:
[1] = MTT cell viability, RAW 264.7 macrophages; format: cell-based, murine; conditions: mouse
Procedure, shortened: (§1)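 Cells are seeded at 1x10^5 cells/well, cultured for 24 h, then exposed to test compound at various concentrations for a further 24 h. MTT is added, formazan is dissolved in DMSO and absorbance is read at 570 nm. The tabulated viability is at 200 µM. Done at least in triplicate.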

[2] = MTT cell viability, DH82 macrophages; format: cell-based, canine; conditions: dog
Procedure, shortened: as §1

[3] = tested on: Mycobacterium tuberculosis; conditions: at low concentrations; cited from earlier work
[4] = tested on: NO production in LPS-stimulated RAW 264.7 cells; assay: LPS-stimulated NO production; format: cell-based, murine; conditions: Mus musculus, RAW264.7, 24 h, read-out: IC50 of NO, LPS (0.1 µg/ml)-stimulated RAW 264.7 cells, 24 h
Procedure, shortened: (§2)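 Macrophages are grown in DMEM with 10% FBS at 37 °C and 5% CO2, seeded at 1x10^5 cells/well and cultured for 24 h. They are pretreated with test compound for 1 h, then given LPS for 24 h (RAW 264.7: 0.1 µg/ml; DH82: 2 µg/ml). Medium NO is measured by Griess reagent against a standard curve; supernatant PGE2 is measured by ELISA. Done at least in triplicate.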

[5] = tested on: PGE2 production in LPS-stimulated RAW 264.7 cells; assay: LPS-stimulated PGE2 production; format: cell-based, murine; conditions: Mus musculus, RAW264.7, 24 h, read-out: IC50 of PGE2, LPS (0.1 µg/ml)-stimulated RAW 264.7 cells, 24 h
Procedure, shortened: as §2

DPPH radical scavenging = conditions: compared with parent nialamide; 50 to 200 µM
Procedure, shortened: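 DPPH (200 µM in EtOH) is mixed 1:2 by volume with test compound solutions (50 to 200 µM in 70% EtOH). The mixture is incubated at 30 °C in the dark for 15 min, and the drop in absorbance at 517 nm is read. Scavenging % = [1-(A2/A1)]x100, where A1 is the blank without sample. (+)-Catechin is the positive control; n=3.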

COX-2 [6] = assay: Western blot COX-2 protein expression, RAW 264.7; format: cell-based, murine; conditions: LPS-stimulated RAW 264.7; compared with nialamide
Procedure, shortened: (§3)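 Cells (2x10^5/well) are cultured for 24 h and pretreated with test compound for 1 h. LPS follows for 24 h (RAW 264.7: 0.1 µg/ml; DH82: 2 µg/ml). RIPA lysates (40 µg protein, BCA-quantified) are run on 10% SDS-PAGE and transferred to PVDF. Membranes are blocked in 5% milk, probed overnight at 4 °C with anti-iNOS and anti-COX-2 (1:1,000; canine-specific antibodies for DH82), then HRP secondary (1:3,000) for 2 h. Detection is ECL; densitometry uses GAPDH as the internal control; n=3.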

iNOS [7] = assay: Western blot iNOS protein expression, DH82; format: cell-based, canine; conditions: LPS-stimulated DH82; compared with nialamide
Procedure, shortened: as §3

IL-10 = assay: LPS-stimulated IL-10 production; format: cell-based, murine; conditions: LPS-stimulated RAW 264.7; compared with nialamide
Procedure, shortened: (§4)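 Seeding is 1x10^5 cells/well in DMEM with 10% FBS, followed by 24 h culture. Cells receive test compound for 1 h before LPS stimulation for 24 h (RAW 264.7: 0.1 µg/ml LPS; DH82: 2 µg/ml LPS). TNF-α, IL-6 and IL-10 in the culture medium are quantified by ELISA kits; n=3.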

IL-6 = assay: LPS-stimulated IL-6 production; format: cell-based, murine; conditions: LPS-stimulated RAW 264.7; compared with nialamide
Procedure, shortened: as §4

ABTS+ radical scavenging = conditions: compared with parent nialamide
Procedure, shortened: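 ABTS radical cation formed by mixing 7 mM ABTS in ethanol with 2.4 mM potassium persulfate and holding it in the dark at 25 °C for 24 h. The solution is added to test compound at several concentrations, mixed for 30 sec, then incubated for 30 min at 25 °C. Scavenging % = [1-(A2/A1)]x100, where A1 is the blank without sample. (+)-Catechin is the positive control; n=3.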

iNOS [8] = assay: Western blot iNOS protein expression, RAW 264.7; format: cell-based, murine; conditions: LPS-stimulated RAW 264.7; compared with nialamide
Procedure, shortened: as §3

[9] = tested on: ROS production in LPS-activated RAW 264.7 macrophages; assay: Intracellular ROS; format: cell-based, murine; conditions: LPS 0.1 µg/ml, 50 to 200 µM, DCFH-DA
TNF-α = assay: LPS-stimulated TNF-α production; format: cell-based, murine; conditions: LPS-stimulated RAW 264.7; compared with nialamide
Procedure, shortened: as §4

NF-κB = assay: Western blot NF-κB phosphorylation, RAW 264.7; format: cell-based, murine; conditions: RAW 264.7 cells
Procedure, shortened: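 RAW 264.7 cells (2x10^5/well) are pretreated with test compound for 1 h, then stimulated with 0.1 µg/ml LPS for 24 h. RIPA lysates (40 µg) are separated on 10% SDS-PAGE and blotted to PVDF. Blots are probed overnight at 4 °C with anti-p-p65, p65, p-IκB and IκB (1:1,000), followed by HRP secondary and ECL detection. GAPDH is the loading control; three independent experiments.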

COX-2 [10] = assay: Western blot COX-2 protein expression, DH82; format: cell-based, canine; conditions: LPS-stimulated DH82; compared with nialamide
Procedure, shortened: as §3

Row | Compound | viability at 24 h, 200 µM [1] | viability at 24 h, 200 µM [2] | inhibition of Mycobacterium tuberculosis [3] | IC50 [4] | IC50 [5] | DPPH radical scavenging activity (DPPH radical scavenging) | COX-2 protein expression (COX-2 [6]) | iNOS protein expression (iNOS [7]) | IL-10 production (IL-10) | IL-6 production (IL-6) | ABTS+ scavenging activity (ABTS+ radical scavenging) | iNOS protein expression (iNOS [8]) | ROS production [9] | TNF-α production (TNF-α) | LPS-stimulated phosphorylation of NF-κB (NF-κB) | COX-2 protein expression (COX-2 [10])
1 | O=C(CCNNC(=O)c1ccncc1)NCc1ccccc1 [Compound 1, nialamide, reference compound] | 102 ± 2.3% | 99.9 ± 1.2% | effectively inhibits | > 200 µM | > 200 µM | – | – | – | – | – | – | – | – | – | – | –
2 | COCCC(=O)NCc1ccccc1 [Compound 4, 3-methoxy-N-benzylpropanamide] | 102 ± 2.2% | 97.6 ± 1.1% | – | 178 ± 2 µM | 161 ± 2 µM | – | – | – | – | – | – | – | – | – | – | –
3 | NCCC(=O)NCc1ccccc1 [Compound 3, 3-amino-N-benzylpropanamide] | 102 ± 2% | 99.7 ± 1.2% | – | 170 ± 1.9 µM | 155 ± 1.9 µM | – | – | – | – | – | – | – | – | – | – | –
4 | NC(=O)c1ccncc1 [Compound 7, isonicotinamide] | 101 ± 1.9% | 98.4 ± 1.2% | – | > 200 µM | > 200 µM | – | – | – | – | – | – | – | – | – | – | –
5 | O=C(CCO)NCc1ccccc1 [Compound 5, 3-hydroxy-N-benzylpropanamide] | 99.9 ± 2.2% | 97.2 ± 1% | – | 63.5 ± 0.8 µM | 55.4 ± 0.7 µM | enhancement | significant dose-dependent suppression | significant dose-dependent suppression | potent dose-dependent suppression | potent dose-dependent suppression | enhancement | significant dose-dependent suppression | effectively suppress ROS production in a dose-dependent manner | potent dose-dependent suppression | dose-dependent inhibition | significant dose-dependent suppression
